Assay results from different studies.
Lines come from different studies, so protocols differ.
Target: Serine/threonine-protein kinase PknB (pknB, Mycobacterium tuberculosis, UniProt P9WI81)

| Structure (SMILES) | assay | setting | endpoint | result |
| --- | --- | --- | --- | --- |
| Nc1ncc(-c2nc(N3CCOCC3)nc(N3CCOCC3)n2)c(C(F)F)n1 | cell-free assay | 10 µM | remaining signal | 66% |
| Nc1ncnc2occ(-c3ccc(NC(=O)Nc4cc(C(F)(F)F)ccc4F)cc3)c12 | cell-free assay | 20 µM | remaining signal | 66% |
| Cc1ccc(C(=O)Nc2ccc(CN3CCN(C)CC3)c(C(F)(F)F)c2)cc1C#Cc1cnc2cccnn12 | cell-free assay | 23.5 nM | remaining signal | 98% |
| CN(C)c1nccc(-c2cnn3ncccc23)n1 | binding | 1 µM | remaining binding | 76% |
| C[C@@H]1CN(c2cc(-c3n[nH]c4ccc(OC5(C)CC5)cc34)ncn2)C[C@H](C)O1 | cell-free assay, competition with immobilised ligand | 0.1 µM | remaining binding | 95% |
| CC1CCCN1c1nccc(-c2cnn3ncccc23)n1 (centres unmarked) | binding | 1 µM | remaining binding | 100% |
| COc1cc(Nc2ncc(F)c(Nc3ccc4c(n3)NC(=O)C(C)(C)O4)n2)cc(OC)c1OC | binding, competition with immobilised ligand | 10 µM | inhibition | 46% |
| C[C@H](c1ccnc(Nc2nc3ccc(-c4cc(N(C)C)ncn4)cc3[nH]2)c1)N1CCN(C(=O)CC(F)(F)F)CC1 | cell-free assay, competition with immobilised ligand | 0.1 µM | remaining binding | 91% |
